RGS4 pot: RGS4 potentiators or activators, primary screen, cell-based, HEK293 M3R inducible RGS4, calcium flux; carbachol calcium flux Fluo4; active compounds read low; B-score at 10 µM; actives 0.92% (n = 310,000); AID 463111, 2010;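 active = B-score of the integrated calcium signal more than 4 SD below the library mean, with starting fluorescence not abnormally high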;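 note: negative B-score means reduced calcium response which marks RGS4 activation or potentiation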
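Material: M3R-expressing HEK293 line, RGS4 induced by doxycycline | Schedule: Overnight RGS4 induction, 30 min dye load 37 °C, 20 min compound RT | Measured by: Fluo4 fluorescence kinetic imaging of calcium | Read-out: Integrated calcium ratio converted to B score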
MrgX1 ag: agonists of human MrgX1 receptor, primary screen, HEK293 cells, Fluo-4 calcium flux | actives 0.44% (n = 310,000) | Mas-related G-protein coupled receptor member X1 (Homo sapiens), Q96LB2 | AID 588627, 2011 | Fluo-4 calcium fluorescence, agonist mode; active compounds read high | B-score at 10 µM;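 active = calcium response B-score plate-corrected fluorescence ratio at least 3 library SD, with starting fluorescence B-score inside 5 SD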
Target sequence (Q96LB2 whole entry, looked up): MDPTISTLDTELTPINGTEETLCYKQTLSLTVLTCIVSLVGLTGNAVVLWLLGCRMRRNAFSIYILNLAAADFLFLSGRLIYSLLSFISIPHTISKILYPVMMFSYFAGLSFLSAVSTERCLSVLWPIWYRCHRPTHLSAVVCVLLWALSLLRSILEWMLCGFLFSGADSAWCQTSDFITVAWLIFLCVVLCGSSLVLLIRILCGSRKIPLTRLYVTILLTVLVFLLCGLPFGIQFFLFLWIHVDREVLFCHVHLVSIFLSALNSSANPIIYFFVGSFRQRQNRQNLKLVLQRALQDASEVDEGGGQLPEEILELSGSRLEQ
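Material: MrgX1-expressing HEK293 cells; input: 15,000 cells per well; doses: test compound given as first of three sequential additions; schedule: overnight plating before 1 h dye loading; technique: Fluo-4 NW calcium-flux fluorescence, kinetic read; evaluation: baseline-normalised fluorescence change ratio, B-scored; control set: plate-wise positive and negative controls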
MrgX1 antag: antagonists of human MrgX1 receptor, primary screen, HEK293 cells, Fluo-4 calcium flux; Mas-related G-protein coupled receptor member X1 (Homo sapiens), Q96LB2; BAM8-22 antagonism; active compounds read low; B-score at 10 µM; actives 1.3% (n = 310,000); AID 588676, 2011;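 active = calcium-response B-score plate-corrected more than 3 library SD below zero, starting fluorescence within 5 deviations, no agonist response on first addition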;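 note: peak minus trough fluorescence over baseline after final BAM8-22 challenge near maximal dose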
MrgX1 allo act: positive allosteric modulators of MrgX1, primary screen, HEK293 cells, Fluo-4 calcium flux. Mas-related G-protein coupled receptor member X1 (Homo sapiens), Q96LB2. FDSS; active compounds read high. B-score at 10 µM. actives 0.63% (n = 310,000);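 active = plate-corrected calcium response at least 3 library SD above typical, normal starting fluorescence, not activating the receptor alone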;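 note: compound read alongside a low EC10 to EC30 dose of BAM8-22 agonist; peak minus trough fluorescence over baseline measured at the second addition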
RGS4 block: RGS4 inhibitors, primary screen, cell-based, HEK293 M3R inducible RGS4, calcium flux. Regulator of G-protein signaling 4 (Homo sapiens), P49798. Fluo-4 calcium flux; active compounds read high; triggered by carbachol at its EC20. AID 463165, 2010. B-score at 10 µM. actives 0.45% (n = 310,000);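 active = B-score, a plate-corrected calcium signal, over three deviations above library mean, with baseline fluorescence within five deviations of library mean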;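 note: RGS4 expression induced by doxycycline in cells with stable M3 receptor; B-score is computed from the integrated fluorescence ratio over baseline after carbachol; higher B-score means a larger calcium signal and so more RGS4 inhibition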
Target sequence (P49798 whole entry, looked up): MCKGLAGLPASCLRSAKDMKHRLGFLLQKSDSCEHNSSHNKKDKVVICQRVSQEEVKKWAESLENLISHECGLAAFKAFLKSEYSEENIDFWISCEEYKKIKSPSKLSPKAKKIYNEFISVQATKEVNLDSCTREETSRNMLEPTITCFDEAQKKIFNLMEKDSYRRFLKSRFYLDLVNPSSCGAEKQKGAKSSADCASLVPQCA
* hit, by the source's call; i = inactive; . = no result given. Only some compounds are listed: those with a hit (about 3.5% of all), similar ones and a draw of the others.

SMILES	RGS4 pot	MrgX1 ag	MrgX1 antag	MrgX1 allo act	RGS4 block
O=C(Nc1nc2ccccc2s1)C1CCN(S(=O)(=O)c2cc([N+](=O)[O-])ccc2Cl)CC1	i	i	-5.3*	i	i
COc1ccc(/C=C/C(=O)NC(=S)NNC(=O)c2cnccn2)cc1	i	i	-6.5*	i	i
COc1ccc(-c2[nH]c(-c3ccc(SC)cc3)nc2SCC(=O)Nc2nccs2)cc1	i	i	i	i	i
COc1ccc(-c2cc(C(F)(F)F)n3ncc(C(=O)NCc4ccco4)c3n2)cc1	i	i	i	i	i
Cc1ccc(Oc2ncccc2/C=N/OCc2ccc(Cl)c(Cl)c2)cc1	i	i	i	8.6*	i
CCOC(=O)C(Cc1ccccc1)NC(=O)Cn1nnc(-c2ccc(SC)cc2)n1 (centres undefined)	i	i	-6.9*	i	i
N#CCc1ccc(NC(=O)c2ccc(S(=O)(=O)N3CCOCC3)cc2)cc1	i	i	i	i	i
O=C1CC(=Nc2ccccc2)NN1c1ccccc1	i	i	i	7.4*	i
NCCNC(=O)Cc1cccc(NC(=O)Cc2ccc(Nc3ncnc4c3ncn4[C@@H]3O[C@H](CO)[C@@H](O)[C@H]3O)cc2)c1	i	i	i	8.2*	i
CCOC(=O)C(C)(C)C(=O)C(C)(C)C(O)c1ccccn1 (centres undefined)	i	i	i	i	i
O=C(N/N=C\c1cn[nH]c1-c1ccc(Cl)cc1)c1cccs1	i	i	i	i	i
Cc1nn2c(-c3ccccn3)ccnc2c1Br	i	i	i	i	i
CC(C)CNC(=O)c1ccccc1SCC(=O)NC12CC3CC(CC(C3)C1)C2	i	i	i	i	i
Cc1ccc(N(CC(=O)NCc2ccco2)C(=O)CNS(=O)(=O)c2ccccc2)c(C)c1	i	i	i	i	i
CSc1nc(NC(C)(C)C)nc(Oc2ccc(=O)n(C)n2)n1	i	i	i	i	i
N/C(=N\OC(=O)C1CCCCC1)c1ccncc1	i	i	-4.5*	i	i
CCCCOC(=O)Nc1sc2c(c1C(=O)OC)CCC2	i	i	i	i	i
COc1ccc(CNC(=O)CN(C(=O)c2snc(C(N)=O)c2N)c2ccccc2F)cc1	i	i	i	6.5*	i
O=C(CSc1ncn[nH]1)Nc1ccc(Cl)c(Cl)c1	i	i	i	i	i
CCN(CC)CCCNC(=O)CSc1c2c(nc3cc(Cl)ccc13)CCCC2	-7.2*	i	i	i	i
COc1ccc(-c2csc(NC(=O)CSc3nc4ccccc4c(=O)[nH]3)n2)cc1	i	i	i	i	i
Cn1c(=O)c2c(nc(SCCN3CCCCC3)n2Cc2ccc(Cl)cc2)n(C)c1=O	-7*	i	i	i	i
CC(C)N(CCC(=O)c1ccc2ccccc2c1)Cc1ccccc1	.	39*	i	i	.
Cn1nc(C(=O)NCCc2ccc(S(N)(=O)=O)cc2)c2ccccc2c1=O	i	i	i	i	i
CCOCCOC(=O)C(C)Oc1ccc(Oc2nc(Cl)ccc2Cl)cc1 (centres undefined)	i	i	-8.5*	i	i
SMILES	RGS4 pot	MrgX1 ag	MrgX1 antag	MrgX1 allo act	RGS4 block
Cn1ccnc1SCC(=O)N1CCc2ccccc21	i	i	i	i	i
CCOC(=O)/C(C#N)=C/c1cn(CCC(=O)O)nc1-c1ccc(OC)cc1	i	i	i	i	i
COc1ccc(CN(CC(=O)NCc2ccc(F)cc2)C(=O)CCC(=O)Nc2nccs2)cc1	i	i	i	i	i
CC(NC(=O)C(=O)NCCN1CCN(C(=O)c2ccccc2Br)CC1)c1ccccc1 (centres undefined)	i	i	i	i	i
COc1ccc(CN(CC(=O)NCc2ccccc2)C(=O)CCC(=O)Nc2nccs2)cc1	i	i	i	12*	i
CCn1c(=O)c(C(=O)NNC(=O)c2ccc(Cl)cc2Cl)c(O)c2ccccc21	-7.8*	69*	i	i	i
CN(C(=O)COC(=O)c1cccnc1Nc1ccccc1F)C1CCS(=O)(=O)C1 (centres undefined)	i	i	i	i	i
COc1ccc(-n2cccc2/C=C/[N+](=O)[O-])cc1	i	33*	i	i	i
O=[N+]([O-])c1ccc(-c2ccc(/C=N/Nc3nc(NCc4ccccc4)nc(N4CCOCC4)n3)o2)cc1	i	i	i	13*	i
CC[N+](CC)(CC)CCOc1ccc(/C=C/c2ccccc2)cc1	.	i	-5.1*	i	.
Cc1ccc(C2=C(c3ccc([N+](=O)[O-])cc3)C(=O)OC2)cc1C	i	i	i	i	i
N#C/C(=C/c1ccc(N2CCCCCC2)o1)c1ccc(Cl)cc1	i	i	i	6.5*	i
Brc1ccc(OCCCCN2CCCCC2)cc1	i	i	i	i	i
CCN(CC)c1ccc(C=C2C(=O)OC(C)(C(C)(C)C)OC2=O)cc1 (centres undefined)	i	56*	i	i	i
O=S(=O)(c1ccc(Br)cc1)N1CCCc2ccccc21	i	i	i	i	i
Nc1nc(-c2ccccc2)cc(C(F)(F)F)n1	i	i	i	i	i
O=[N+]([O-])c1ccc2oc(C(O)c3cccc(Cl)c3)cc2c1 (centres undefined)	i	i	i	8.5*	i
COc1ccc(CCNC(=O)c2cc(-c3ccncc3)nc3ccc(S(=O)(=O)N4CCOCC4)cc23)cc1OC	i	i	i	i	i
COc1cc2nc(N(CCCN(C)C)C(=O)c3ccc(C(=O)c4ccccc4)cc3)sc2cc1OC	i	i	i	i	i
Cc1[nH]nc2c1C(c1cn[nH]c1-c1ccc(F)cc1)C(C#N)=C(N)O2 (centres undefined)	i	i	i	i	i
CCCCCCOC1(c2ccccc2)OC(=O)c2ccccc21 (centres undefined)	-7*	i	i	i	i
CN1CCN(C(=O)CCN2C(=O)c3ccccc3S2(=O)=O)CC1	i	i	-7.4*	i	i
CCCCCc1cc(O)c2c(C)cc(=O)oc2c1	i	i	i	i	i

Assay outcomes from PubChem.
